MrgX1 antag: antagonists of human MrgX1 receptor, primary screen, HEK293 cells, Fluo-4 calcium flux; BAM8-22 antagonism; active compounds read low; AID 588676, 2011; B-score at 10 µM; hit rate 1.3% among 310,000; Mas-related G-protein coupled receptor member X1 (Homo sapiens), Q96LB2;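 active means calcium-response B-score plate-corrected more than 3 library SD below zero, starting fluorescence within 5 deviations, no agonist response on first addition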;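 further: peak minus trough fluorescence over baseline after final BAM8-22 challenge near maximal dose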
Target sequence (Q96LB2 whole entry, looked up): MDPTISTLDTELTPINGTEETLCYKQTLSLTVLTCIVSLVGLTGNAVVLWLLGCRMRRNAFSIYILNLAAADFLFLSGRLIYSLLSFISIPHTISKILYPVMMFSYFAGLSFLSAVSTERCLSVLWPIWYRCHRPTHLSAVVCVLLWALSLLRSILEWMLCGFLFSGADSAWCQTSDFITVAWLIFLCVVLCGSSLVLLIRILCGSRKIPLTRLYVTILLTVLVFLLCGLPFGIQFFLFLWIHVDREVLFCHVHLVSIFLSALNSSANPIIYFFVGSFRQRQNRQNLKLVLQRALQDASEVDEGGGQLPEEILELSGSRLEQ
MrgX1 agonist: agonists of human MrgX1 receptor, primary screen, HEK293 cells, Fluo-4 calcium flux; Mas-related G-protein coupled receptor member X1 (Homo sapiens), Q96LB2; Fluo-4 calcium fluorescence, agonist mode; active compounds read high; B-score at 10 µM; hit rate 0.44% among 310,000;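 active means calcium response B-score plate-corrected fluorescence ratio at least 3 library SD, with starting fluorescence B-score inside 5 SD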
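times = overnight plating, then 30 min 37 °C plus 30 min room-temperature dye loading | assay system = stable human MrgX1 HEK293 cell line | input = fifteen thousand cells per well | signal = kinetic calcium dye fluorescence, Fluo-4 NW | dosing = compound delivered in addition one of three | read-out = B-scored fluorescence response ratio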
MrgX1 PAM: positive allosteric modulators of MrgX1, primary screen, HEK293 cells, Fluo-4 calcium flux; Mas-related G-protein coupled receptor member X1 (Homo sapiens), Q96LB2; FDSS; active compounds read high; B-score at 10 µM; hit rate 0.63% among 310,000; AID 588675, 2011;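 active means plate-corrected calcium response at least 3 library SD above typical, normal starting fluorescence, not activating the receptor alone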;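 further: compound read alongside a low EC10 to EC30 dose of BAM8-22 agonist; peak minus trough fluorescence over baseline measured at the second addition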
RGS4 pot: RGS4 potentiators or activators, primary screen, cell-based, HEK293 M3R inducible RGS4, calcium flux | hit rate 0.92% among 310,000 | B-score at 10 µM | AID 463111, 2010 | carbachol calcium flux Fluo4; active compounds read low;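 active means B-score of the integrated calcium signal more than 4 SD below the library mean, with starting fluorescence not abnormally high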;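 further: negative B-score means reduced calcium response which marks RGS4 activation or potentiation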
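Test system: HEK293 cells with stable M3R and inducible RGS4; also added: carbachol at ECmax as muscarinic agonist stimulus; schedule: dye loading 30 min 37 °C, buffer rest 30 min RT; technique: kinetic calcium fluorescence imaging with Fluo4-AM dye, 2 µM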
RGS4 block: RGS4 inhibitors, primary screen, cell-based, HEK293 M3R inducible RGS4, calcium flux | Regulator of G-protein signaling 4 (Homo sapiens), P49798 | hit rate 0.45% among 310,000 | B-score at 10 µM | Fluo-4 calcium flux; active compounds read high; triggered by carbachol at its EC20;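 active means B-score, a plate-corrected calcium signal, over three deviations above library mean, with baseline fluorescence within five deviations of library mean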;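 further: RGS4 expression induced by doxycycline in cells with stable M3 receptor; B-score is computed from the integrated fluorescence ratio over baseline after carbachol; higher B-score means a larger calcium signal and so more RGS4 inhibition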
Target sequence (P49798 whole entry, looked up): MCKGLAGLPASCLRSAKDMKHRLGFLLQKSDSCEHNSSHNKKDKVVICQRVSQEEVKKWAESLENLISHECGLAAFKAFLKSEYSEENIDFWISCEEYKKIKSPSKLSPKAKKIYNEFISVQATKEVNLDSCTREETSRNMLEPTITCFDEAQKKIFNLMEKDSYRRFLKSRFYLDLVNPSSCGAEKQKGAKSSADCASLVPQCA
RGS4 act valid: reduced carbachol calcium response, RGS4-induced M3R cells, confirmation, RGS4 activator project, cell-based, HEK293 M3R/RGS4 inducible, calcium flux, duplicate; shares compounds with RGS4 pot; carbachol calcium flux Fluo4; inhibition, % at 10 µM; hit rate 89% among 1,100; AID 602282, 2012;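 active means inhibition above 3 SD of the buffer control wells, cut at about 41% in these data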;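 further: signal is the integrated peak-minus-minimum Fluo4 fluorescence over baseline ratio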
RGS4 act ctr: counter-screen for RGS4 activators: effect in non-induced cells. hit rate 82% among 1,100. shares compounds with RGS4 pot. HEK293 M3R non-induced RGS4, Fluo4 calcium flux; after carbachol challenge at its EC90. inhibition, % at 10 µM;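 active means inhibition exceeding 3 SD of buffer-only control wells, cut at about 26% in these data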;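 further: percent drop in integrated peak-minus-baseline over baseline Fluo4 ratio after carbachol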
Hits are given with their value; . = inactive; / = no result given. Hits are enriched below; roughly 3.5% of the tested compounds scored in any of these assays.

SMILES	MrgX1 antag	MrgX1 agonist	MrgX1 PAM	RGS4 pot	RGS4 block	RGS4 act valid	RGS4 act ctr
COc1ccc(N2C(=NC(=O)C3CCCO3)SC3CS(=O)(=O)CC32)cc1 (stereo not given)	.	.	.	.	.	/	/
CC1CCN(S(=O)(=O)c2cccc3cccnc23)CC1	.	.	.	.	.	/	/
Cc1c(CCOC(=O)c2ccc([N+](=O)[O-])cc2)sc[n+]1CC(=O)c1ccccc1	.	.	.	.	.	/	/
CCN(CC)C(=O)c1[nH]cnc1C(=O)Nc1ccc(OC)cc1	.	.	.	.	.	/	/
CC(=O)N/N=C/c1ccc(OCCOc2ccc(Br)cc2)cc1	.	.	.	.	.	/	/
Cc1ccc(C)c(NC(=S)N2CCCCCC2)c1	.	.	.	/	/	/	/
COc1cc(OC)c(NC(=O)c2sc3ncn(CC(=O)N4CCOCC4)c(=O)c3c2C)cc1Cl	.	.	.	.	.	/	/
Cc1ccc(NS(=O)(=O)c2ccc3c(c2)CCN3C(=O)CCC(=O)O)cc1Cl	.	.	.	.	.	/	/
CCCC[C@@H]1CNC(=O)C(=O)N1CCc1cccc2ccccc12	.	.	.	.	.	/	/
Cc1nc2ccccn2c1C(=O)N/N=C/c1ccc([N+](=O)[O-])cc1	.	.	.	.	.	/	/
COc1ccc(C2C(C#N)=C(N)OC(C(C)(C)C)=C2C#N)cc1OC (stereo not given)	.	.	.	.	.	/	/
CC(C)c1ccc(C2CC(=O)c3cnc(NC(=O)c4ccco4)nc3C2)cc1 (stereo not given)	.	.	.	.	.	/	/
O=C(NCC1CCCO1)c1csc2c1CCCCC2 (stereo not given)	.	.	.	-9.1	.	.	.
Cn1c(=O)[nH]c(=O)c2c1[nH]c(=S)n2Cc1ccc(Cl)cc1	.	.	.	.	.	/	/
CC1=C(C(=O)OCCCCCl)C(c2cc3c(cc2Br)OCO3)NC(=O)N1 (stereo not given)	.	.	.	.	.	/	/
Cc1cc2c(s1)Nc1ccccc1N=C2N1CCN(C)CC1	.	.	.	-9.54	.	91.0	84.8
CCOC(=O)N1c2ccccc2Sc2ccccc21	.	.	.	.	.	/	/
O=C(CSCc1ccccc1Br)N/N=C/c1ccccc1C(=O)O	.	.	.	.	.	/	/
CCCc1cc(=O)oc2cc(C)cc(OC(C)C(=O)N[C@@H](Cc3c[nH]c4ccccc34)C(=O)O)c12 (stereo not given in full)	.	.	.	-14	.	.	.
CCOC(=O)c1ccc(NC(=S)N2CCSC2c2ccc(Br)cc2)cc1 (stereo not given)	.	.	.	-8.1	.	92	91
O=c1c(-c2ccc3c(c2)OCCO3)coc2cc(O)cc(O)c12	.	.	.	.	.	/	/
O=C(CNc1ccccc1)c1ccc([N+](=O)[O-])cc1	.	.	.	-11	.	76	84
CCOC(=O)c1c(NC(=O)c2cccc(N3C(=O)CCC3=O)c2)sc2c1CCN(CC)C2	.	.	.	-9.8	.	90	44
CC1CCN(CCCCOc2ccc(C(C)(C)C)cc2)CC1	.	.	.	-9.6	.	93	60
CCOC(=O)c1oc2ccc(CNC3CCCCC3)c(Cl)c2c1C	.	.	.	-7.8	.	94	92
SMILES	MrgX1 antag	MrgX1 agonist	MrgX1 PAM	RGS4 pot	RGS4 block	RGS4 act valid	RGS4 act ctr
CCc1ccc([C@@H]2C[C@H]3CN(Cc4ccccc4OC)C(=O)[C@]34CCCN24)cc1	.	.	.	-9.5	.	79	30
Cc1[nH]n(-c2ccccc2)c(=O)c1C=Nc1cnc2ccccc2c1	.	.	.	.	.	/	/
COc1cccc(C(=O)Nc2cccc(-c3nnc(-c4ccccc4)o3)c2)c1	.	.	.	-11	.	76	37
COc1ccc(-c2csc3ncnc(N4CCN(c5ccccc5O)CC4)c23)cc1	.	.	.	-9.3	.	.	.
O=C1NCC(O)=C1C=Nc1ccccc1O	.	.	.	.	.	/	/
Cc1c(C(=O)N(C)C2CCCCC2)sc2ncnc(N3CCN(c4ccccc4)CC3)c12	.	.	.	-9.7	.	.	28
COc1cccc(C2NC(=O)NC(O)(C(F)(F)F)C2C(=O)c2cccnc2)c1OC (stereo not given)	.	.	.	.	.	/	/
Cc1ccc(C)c(NC(=S)NCC(c2ccccc2)N(C)C)c1 (stereo not given)	.	.	.	.	.	/	/
O=C(N1CCCCC1)N1CCN(S(=O)(=O)c2ccc(Cl)cc2)CC1	.	.	.	.	.	/	/
CCOCCCNS(=O)(=O)c1ccccc1	.	.	.	.	.	/	/
COc1ccc(CC(=O)Nc2cccc(-c3nnc(-c4ccccc4)o3)c2)cc1OC	/	/	/	-9	.	93	81
O=C(Nc1nccs1)c1ccc(-c2ccc(F)c(Cl)c2)o1	.	.	.	.	.	/	/
CN(CC(=O)Nc1cccc(F)c1)CC(=O)Nc1cccc(S(=O)(=O)N2CCCCCC2)c1	.	.	.	-7.66	.	62.5	32.8
CCCCC(CC)C(=O)Oc1ccc(O)c(C(C)(C)C)c1 (stereo not given)	.	.	.	-7.7	.	92	87
Cc1nc2nc(SCC(=O)NCCCN3CCCC3)nn2c(C)c1Cc1ccccc1Cl	.	.	.	-8.2	.	78	42
COc1cc(OC)cc(C(=O)N2CCN(C(=O)c3cccs3)CC2)c1	.	.	.	.	.	/	/
COc1cc(CN2CCC(n3nccc3NC(=O)C3CC3)CC2)cc(OC)c1	.	.	.	.	.	/	/
O=C(COC(=O)c1ccc(CNS(=O)(=O)c2ccc(F)c(Cl)c2)cc1)NC1CCCCCCC1	.	.	.	.	.	/	/
COc1ccccc1N1CCN(C(=O)c2ccc3c(Cl)c4c(nc3c2)CCCC4)CC1	.	.	.	-9.7	.	86	79
CC(=O)/C=C(\C)N=Nc1c(O)[nH]c2ccccc12	.	.	.	.	.	/	/
CN(C(=O)c1ccc(OC2CCN(CCc3ccccc3)CC2)cc1)C1CCCCC1	.	.	.	-8.9	.	.	.
CCN(c1ccccc1)S(=O)(=O)c1ccc(OC)c(NC(=O)CCc2nc3ccccc3c(=O)[nH]2)c1	.	.	.	-7.9	.	85	56
CC1=C(C(=O)OC(C)(C)C)C(c2ccc3ccccc3c2)NC(=O)N1C (stereo not given)	.	.	.	-8	.	94	81
CN1C2CCC1CC(OC(c1ccccc1)c1ccccc1)C2 (stereo not given)	.	.	.	-8.8	.	92	91
Cc1ccccc1Sc1c(C#N)c(-c2ccccc2)nn1C	.	.	.	-8.3	.	88	58
